# Data from ChEMBL document CHEMBL5058577, “EUbOPEN Chemogenomics Library 2 (Multiplex)” (2022).
# System: U2OS
# Experiment: Multiplex assay against U2OS
# Format: toxicity, cell-based
# Conditions: human
# How it was run: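 Live cells were stained at seeding with Hoechst33342, BioTracker Green Microtubule Cytoskeleton Dye, MitoTracker Red and Annexin V Alexa Fluor 680. Following compound addition, they were imaged on a CQ1 microscope at 37°C and 5% CO2 and gated by CellPathfinder machine learning into Hoechst high-intensity objects or normal cells, with normal cells split into healthy, pyknosed or fragmented nuclei and pyknosed cells into mitotic or apoptotic. Tubulin, mitochondrial-mass and membrane-permeability phenotypes are per cents of healthy-nucleus cells.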
# [1] = 12 h, 1 µM, compound concentration 1 uM, replicate 1
# [2] = 12 h, 1 µM, compound concentration 1 uM, replicate 2
# [3] = 12 h, 10 µM, compound concentration 10 uM, replicate 1
# [4] = 12 h, 10 µM, compound concentration 10 uM, replicate 2
# [5] = 24 h, 1 µM, compound concentration 1 uM, replicate 1
# [6] = 24 h, 1 µM, compound concentration 1 uM, replicate 2
# [7] = 24 h, 10 µM, compound concentration 10 uM, replicate 1
# [8] = 24 h, 10 µM, compound concentration 10 uM, replicate 2
# [9] = 48 h, 1 µM, compound concentration 1 uM, replicate 1
# [10] = 48 h, 1 µM, compound concentration 1 uM, replicate 2
# [11] = 48 h, 10 µM, compound concentration 10 uM, replicate 1
# [12] = 48 h, 10 µM, compound concentration 10 uM, replicate 2
smiles,measurement,setting,value
Nc1nc(-c2ccco2)c2cnn(Cc3ccccc3F)c2n1,Population Apoptotic (%),[1],82%
same,Population Fragmented Nuclei (%),[1],23%
same,Population Healthy Nuclei (%),[1],68%
same,Population Hoechst High Intensity Objects (%),[1],1%
same,Population Membrane Permeable-Phenotype (%),[1],4%
same,Population Mitochondria Different-Phenotype (%),[1],2%
same,Population Mitotic Cells (%),[1],17%
same,Population Normal (%),[1],98%
same,Population Pyknosed Nuclei (%),[1],8%
same,Population Tubulin-Different-Phenotype (%),[1],3%
same,Total Cell Count,[1],280
same,Population Apoptotic (%),[2],92%
same,Population Healthy Nuclei (%),[2],64%
same,Population Hoechst High Intensity Objects (%),[2],0%
same,Population Membrane Permeable-Phenotype (%),[2],12%
same,Population Mitochondria Different-Phenotype (%),[2],5%
same,Population Mitotic Cells (%),[2],7%
same,Population Normal (%),[2],99%
same,Population Pyknosed Nuclei (%),[2],12%
same,Population Tubulin-Different-Phenotype (%),[2],8%
same,Total Cell Count,[2],109
same,Population Apoptotic (%),[3],87%
same,Population Fragmented Nuclei (%),[3],41%
same,Population Healthy Nuclei (%),[3],45%
same,Population Hoechst High Intensity Objects (%),[3],5%
same,Population Membrane Permeable-Phenotype (%),[3],10%
same,Population Mitochondria Different-Phenotype (%),[3],4%
same,Population Mitotic Cells (%),[3],12%
same,Population Normal (%),[3],94%
same,Population Pyknosed Nuclei (%),[3],12%
same,Population Tubulin-Different-Phenotype (%),[3],7%
same,Total Cell Count,[3],197
same,Population Apoptotic (%),[4],77%
same,Population Fragmented Nuclei (%),[4],20%
same,Population Healthy Nuclei (%),[4],72%
same,Population Hoechst High Intensity Objects (%),[4],0%
same,Population Membrane Permeable-Phenotype (%),[4],5%
same,Population Mitochondria Different-Phenotype (%),[4],5%
same,Population Mitotic Cells (%),[4],22%
same,Population Normal (%),[4],99%
same,Population Pyknosed Nuclei (%),[4],7%
same,Population Tubulin-Different-Phenotype (%),[4],1%
same,Total Cell Count,[4],125
same,Population Apoptotic (%),[5],96%
same,Population Fragmented Nuclei (%),[5],19%
same,Population Healthy Nuclei (%),[5],70%
same,Population Hoechst High Intensity Objects (%),[5],1%
same,Population Membrane Permeable-Phenotype (%),[5],4%
same,Population Mitochondria Different-Phenotype (%),[5],1%
same,Population Mitotic Cells (%),[5],3%
same,Population Normal (%),[5],98%
same,Population Pyknosed Nuclei (%),[5],9%
same,Population Tubulin-Different-Phenotype (%),[5],2%
same,Total Cell Count,[5],332
same,Population Apoptotic (%),[6],84%
same,Population Fragmented Nuclei (%),[6],18%
same,Population Healthy Nuclei (%),[6],71%
same,Population Hoechst High Intensity Objects (%),[6],4%
same,Population Membrane Permeable-Phenotype (%),[6],10%
same,Population Mitochondria Different-Phenotype (%),[6],3%
same,Population Mitotic Cells (%),[6],15%
same,Population Normal (%),[6],95%
same,Population Pyknosed Nuclei (%),[6],10%
same,Population Tubulin-Different-Phenotype (%),[6],8%
same,Total Cell Count,[6],127
same,Population Apoptotic (%),[7],82%
same,Population Fragmented Nuclei (%),[7],38%
same,Population Healthy Nuclei (%),[7],53%
same,Population Hoechst High Intensity Objects (%),[7],5%
same,Population Membrane Permeable-Phenotype (%),[7],7%
same,Population Mitochondria Different-Phenotype (%),[7],3%
same,Population Mitotic Cells (%),[7],17%
same,Population Normal (%),[7],94%
same,Population Pyknosed Nuclei (%),[7],7%
same,Population Tubulin-Different-Phenotype (%),[7],5%
same,Total Cell Count,[7],230
same,Population Apoptotic (%),[8],90%
same,Population Fragmented Nuclei (%),[8],19%
same,Population Healthy Nuclei (%),[8],73%
same,Population Hoechst High Intensity Objects (%),[8],1%
same,Population Membrane Permeable-Phenotype (%),[8],5%
same,Population Mitochondria Different-Phenotype (%),[8],0%
same,Population Mitotic Cells (%),[8],9%
same,Population Normal (%),[8],98%
same,Population Tubulin-Different-Phenotype (%),[8],4%
same,Total Cell Count,[8],157
same,Population Apoptotic (%),[9],94%
same,Population Fragmented Nuclei (%),[9],17%
same,Population Healthy Nuclei (%),[9],74%
same,Population Hoechst High Intensity Objects (%),[9],1%
same,Population Membrane Permeable-Phenotype (%),[9],2%
same,Population Mitochondria Different-Phenotype (%),[9],2%
same,Population Mitotic Cells (%),[9],5%
same,Population Normal (%),[9],98%
same,Population Pyknosed Nuclei (%),[9],7%
same,Population Tubulin-Different-Phenotype (%),[9],2%
same,Total Cell Count,[9],462
same,Population Apoptotic (%),[10],95%
same,Population Fragmented Nuclei (%),[10],16%
same,Population Healthy Nuclei (%),[10],67%
same,Population Hoechst High Intensity Objects (%),[10],6%
same,Population Membrane Permeable-Phenotype (%),[10],5%
same,Population Mitochondria Different-Phenotype (%),[10],5%
same,Population Mitotic Cells (%),[10],4%
same,Population Normal (%),[10],93%
same,Population Pyknosed Nuclei (%),[10],15%
same,Population Tubulin-Different-Phenotype (%),[10],1%
same,Total Cell Count,[10],141
same,Population Apoptotic (%),[11],95%
same,Population Fragmented Nuclei (%),[11],37%
same,Population Healthy Nuclei (%),[11],51%
same,Population Hoechst High Intensity Objects (%),[11],11%
same,Population Membrane Permeable-Phenotype (%),[11],17%
same,Population Mitochondria Different-Phenotype (%),[11],6%
same,Population Mitotic Cells (%),[11],4%
same,Population Normal (%),[11],88%
same,Population Pyknosed Nuclei (%),[11],10%
same,Population Tubulin-Different-Phenotype (%),[11],11%
same,Total Cell Count,[11],252
same,Population Apoptotic (%),[12],86%
same,Population Fragmented Nuclei (%),[12],23%
same,Population Healthy Nuclei (%),[12],69%
same,Population Hoechst High Intensity Objects (%),[12],2%
same,Population Membrane Permeable-Phenotype (%),[12],12%
same,Population Mitotic Cells (%),[12],13%
same,Population Normal (%),[12],97%
same,Population Pyknosed Nuclei (%),[12],7%
same,Population Tubulin-Different-Phenotype (%),[12],6%
same,Total Cell Count,[12],196
